Experimental data as given in PubChem BioAssay.
Records with an inconclusive call do not appear. Calls of active or inactive are those of the source.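 The calls were made as follows, unless noted: active = RAM network inhibition above 8.4% in each of two replicates, 3 SD over the compound average; inconclusive = above 8.4% inhibition in only one replicate; inactive = 8.4% inhibition or less in each replicate.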

Assays:
[1] = OD615 S. cerevisiae growth inhibition, permissive medium, pilot counter-assay, permissive growth control for S. cerevisiae lifespan shortening project (AID 705;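 active = growth inhibition above 25% in both replicates, a cutoff set 3 SD above the mean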); conditions: OD615, 24 h, at 10 µM, hits give high values
Summary of the method: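 Material: engineered DeaD yeast; compound dosing: one dose 10 µM, DMSO 0.25% final; measure: yeast growth inhibition indicated by reduced 24 h OD615; detection: OD615 turbidity read; incubation: cells pre-grown 4 h, then 24 h compound exposure, 30 °C humidified; medium: permissive synthetic complete medium with raffinose and galactose carbon sources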

[2] = Restrictive medium S. cerevisiae growth inhibition, OD615, pilot screen of yeast lifespan reduction project, restrictive growth control (AID 706;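 active = growth inhibition above a set limit, 3 SD over mean compound inhibition, in both replicates, cut at about 43% in these data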;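 also: modified DeaD lifespan yeast strain shifted to restrictive glucose medium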); conditions: OD615, 48 h, at 10 µM, hits give high values
Summary of the method: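 material = engineered S. cerevisiae DeaD strain | medium = glucose-based CSMM-D restrictive medium | times = 4 h pre-incubation, 48 h exposure at 30 °C | technique = OD615 absorbance reading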

[3] = viability gain of MRP-1-high H69AR cells under doxorubicin, pilot screen, MRP-1 activator project, CellTiter-Glo, duplicate (AID 807;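 active = viability increase at or above a cutoff of the median across tested compounds plus 3 SD, cut at about 8.5% in these data, passing the limit was not always enough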;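 also: compound pretreatment 18-22 h then 72 h combined with doxorubicin; 0% = doxorubicin alone and 100% = vehicle without doxorubicin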); conditions: H69AR viability with doxorubicin, CellTiter-Glo luminescence; at 10 µM; hits give high values
[4] = growth suppression of beta-catenin knockout HCT116, pilot screen, human colon tumor cells (AID 823;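 active = cell viability at or below a set limit in both duplicate runs, the limit being the all-compound median minus 4 SD, cut at about 23% in these data, passing the limit was not always enough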;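 also: 0% = wells killed by 20 µM Hyamine and 100% = untreated DMSO cell wells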); conditions: CellTiter-Glo, 60 h, at 10 µM, hits give low values
[5] = growth suppression of PTEN-deleted HCT116, pilot screen, cell-based, HCT116 clonal line, CellTiter-Glo (AID 824;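 active = viability at or below 27.92% in each of two runs, the all-compound median minus 4 SD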;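 also: 0% = 20 µM Hyamine control and 100% = vehicle cell control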); conditions: 60 h, at 10 µM, hits give low values
[6] = inhibitors of the yeast RAM network, pilot screen, dse1pr::URA3 reporter, 5-FOA selection (AID 869;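 active = inhibition over a set limit, the all-compound mean plus 3 SD, in both replicate runs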;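 also: 0% = DMSO wells with no growth and 100% = 10 µM 1-NA-PP1 with full growth; RAM network block rescues cells from 5-FOA so hits raise OD615 growth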); conditions: S. cerevisiae dse1pr::URA3 5-FOA growth, OD615, 2 d; at 10 µM; hits give high values; strain carries analog-sensitive mutant Cbk1 kinase
[7] = RAM signaling pathway blockade in yeast – S. cerevisiae, Pdr1DBD-CYC8 efflux-inhibited sensitized strain, primary screen (AID 1298);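 also: 0% = DMSO untreated cells without growth and 100% = 10 µM 1-NA-PP1 full growth; higher means more yeast growth rescued from 5-FOA killing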; conditions: S. cerevisiae cbk1-as DSE1-URA3 strain, 5-FOA growth OD615, 2 d; at 50 µM; hits give high values

CN(C)C(=O)Nc1cnc2ccccc2c1
inactive: growth inhibition [1] 0.64% | growth inhibition [2] -11.9% | viability increase [3] -0.11% | viability [4] 104% | viability [5] 99.3% | inhibition [6] 1.16% | RAM network inhibition [7] 1.97%

Cc1ccc(C(C(=O)NC2CCCCC2)N2CCCC2)cc1 (configuration not stated)
inactive: growth inhibition [1] -4.08% | growth inhibition [2] -8.76% | viability increase [3] -3.02% | viability [4] 88.9% | viability [5] 93% | inhibition [6] 0.835% | RAM network inhibition [7] 8.97%

CCCN1CCN(CCCNC(=O)Cn2cc3c(n2)CCCC3)CC1
inactive: growth inhibition [1] -3.77% | growth inhibition [2] -2.67% | viability increase [3] -0.96% | viability [4] 101% | viability [5] 91% | inhibition [6] 0.27% | RAM network inhibition [7] 3.05%

O=C(CCc1nc2ccccc2[nH]1)NC1CCCCC1
inactive: growth inhibition [1] -16.3% | growth inhibition [2] -17.4% | viability increase [3] -0.01% | viability [4] 102% | viability [5] 96.9% | inhibition [6] 1.21% | RAM network inhibition [7] 1.28%

CC(C)n1c(=O)[nH]c2ccccc21
inactive: growth inhibition [1] -18.3% | growth inhibition [2] -9.29% | viability increase [3] -4.28% | viability [4] 89% | viability [5] 89.8% | inhibition [6] 0.575% | RAM network inhibition [7] 2.88%

CCCCSCc1[nH]c(=O)[nH]c1C(=O)CCCCC(=O)OCC
inactive: growth inhibition [1] -12.8% | growth inhibition [2] -1.29% | viability increase [3] -3.65% | viability [4] 99.4% | viability [5] 100% | inhibition [6] 0.975% | RAM network inhibition [7] 2.54%

Cn1c(=O)c2c(nc(CN3CCN(Cc4ccccc4)CC3)n2Cc2ccc(Cl)cc2)n(C)c1=O
inactive: growth inhibition [1] -2.47% | growth inhibition [2] -13.5% | viability increase [3] -6.52% | inhibition [6] 1.27% | RAM network inhibition [7] 2.33%
active: viability [4] 8.81% | viability [5] 10.3%

Cc1nnc(SCCn2c(N(C)Cc3ccccc3)nc3c2c(=O)[nH]c(=O)n3C)s1
inactive: growth inhibition [1] -9.54% | growth inhibition [2] -5.15% | viability increase [3] -3.65% | viability [4] 99.8% | viability [5] 97.5% | inhibition [6] 2.33% | RAM network inhibition [7] 5.64%

COc1ccc(CNC(=O)CS(=O)Cc2nc(-c3ccc(C)cc3)oc2C)cc1 (configuration not stated)
inactive: growth inhibition [1] -5.34% | growth inhibition [2] 0.735% | viability increase [3] -2.44% | viability [4] 86.9% | viability [5] 93.4% | inhibition [6] 1.39% | RAM network inhibition [7] 5.95%

Cn1c(=O)oc2cc(S(=O)(=O)N3CCCC(C(=O)N4CCc5ccccc5C4)C3)ccc21 (configuration not stated)
inactive: growth inhibition [1] 1.16% | growth inhibition [2] -8.79% | viability increase [3] -2.62% | viability [4] 87.8% | viability [5] 84.9% | inhibition [6] 1.8% | RAM network inhibition [7] -0.89%

Cc1c(NS(=O)(=O)c2ccccc2)cc(Cl)c(O)c1C
inactive: growth inhibition [1] -9.11% | growth inhibition [2] -4.86% | viability increase [3] -5.19% | viability [4] 90.9% | viability [5] 93.5% | inhibition [6] 0.695% | RAM network inhibition [7] 6.75%

O=C(Nc1nnc(C2CC2)s1)c1cc(-c2ccccc2)nn1-c1ccccc1
inactive: growth inhibition [1] 2.87% | growth inhibition [2] 30.2% | viability increase [3] -0.61% | viability [4] 76.6% | viability [5] 71.9% | inhibition [6] 2.71% | RAM network inhibition [7] 3.62%

CCCn1c(C(C)NC(C)=O)nc2ccccc21 (configuration not stated)
inactive: growth inhibition [1] -10.3% | growth inhibition [2] -16.9% | viability increase [3] -1.47% | viability [4] 99.2% | viability [5] 90.7% | inhibition [6] 1.3% | RAM network inhibition [7] 1.25%

CCCOC(=O)c1ccc(NC(=O)c2ccoc2C)cc1
inactive: growth inhibition [1] -3.79% | growth inhibition [2] 1.33% | viability increase [3] 0.94% | viability [4] 75.5% | viability [5] 78% | inhibition [6] 2.72% | RAM network inhibition [7] 4.37%

O=C(CC1NC(=O)NC1=O)NC1(C(=O)NC2CCCCC2)CCCCC1 (configuration not stated)
inactive: growth inhibition [1] -9.09% | growth inhibition [2] 5.08% | viability increase [3] 0.88% | viability [4] 99.3% | viability [5] 102% | inhibition [6] 1.18% | RAM network inhibition [7] -0.62%

CCCOC(=O)CC1C(=O)NCCN1Cc1ccc(F)cc1 (configuration not stated)
inactive: growth inhibition [1] -12.3% | growth inhibition [2] -6.77% | viability increase [3] -1.04% | viability [4] 104% | viability [5] 98.3% | inhibition [6] 2.83% | RAM network inhibition [7] 1.73%

CCOc1ccc(S(=O)(=O)n2ccnc2)c2ccccc12
inactive: growth inhibition [1] -2.9% | growth inhibition [2] 0.2% | viability increase [3] -1.1% | viability [4] 101% | viability [5] 106% | inhibition [6] 0.31% | RAM network inhibition [7] 2.78%

O=C1CC(NCc2ccc3c(c2)OCO3)C(=O)N1CCc1ccccc1 (configuration not stated)
inactive: growth inhibition [1] -16% | growth inhibition [2] -11.1% | viability increase [3] -2.06% | viability [4] 102% | viability [5] 104% | inhibition [6] 1.88% | RAM network inhibition [7] 0.51%

NS(=O)(=O)c1ccc(CCNC2CC(=O)N(CCc3ccccc3)C2=O)cc1 (configuration not stated)
inactive: growth inhibition [1] -14.1% | growth inhibition [2] -16% | viability increase [3] 1.79% | viability [4] 98% | viability [5] 99.9% | inhibition [6] 0.24% | RAM network inhibition [7] 1.42%

CC1(C)Cc2c(C#N)c(N)sc(=S)c2CO1
inactive: growth inhibition [1] 21.9% | viability increase [3] -1.77% | viability [4] 101% | viability [5] 106% | inhibition [6] 1.27% | RAM network inhibition [7] 2.98%
active: growth inhibition [2] 67%

COc1ccc(N2CCN(S(=O)(=O)c3ccc(OC)cc3)CC2)cc1
inactive: growth inhibition [1] -4.01% | growth inhibition [2] 3.09% | viability increase [3] -5.5% | viability [4] 99.3% | viability [5] 106% | inhibition [6] 0.885% | RAM network inhibition [7] 3.84%

CCOc1ccc(C2CC(c3ccc(OC)cc3)n3ncnc3N2)cc1 (configuration not stated)
inactive: growth inhibition [1] 1.92% | growth inhibition [2] 21% | viability increase [3] 0.61% | viability [4] 104% | viability [5] 99% | inhibition [6] -0.22% | RAM network inhibition [7] 4.99%

Cc1cc(=S)n(-c2ccccc2)n1C
inactive: growth inhibition [1] 1.78% | growth inhibition [2] 7.75% | viability increase [3] -0.34% | viability [4] 102% | viability [5] 95.4% | inhibition [6] 1.21% | RAM network inhibition [7] 0.45%

CCOC(=O)CC1C(=O)NCCN1C(=O)c1cc2c(=O)n3cccc(C)c3nc2s1 (configuration not stated)
inactive: growth inhibition [1] -11% | growth inhibition [2] -11.3% | viability increase [3] -3.53% | viability [4] 98% | viability [5] 98.8% | inhibition [6] -0.035% | RAM network inhibition [7] -1.37%

CC(C)(C)NC(=O)CSc1nc(O)cc(=O)n1-c1ccccc1F
inactive: growth inhibition [1] -5.45% | growth inhibition [2] -3.51% | viability increase [3] -0.7% | viability [4] 95.5% | viability [5] 101% | inhibition [6] 0.91% | RAM network inhibition [7] 1.87%

CCc1ccc(C2CC(c3cccc(Cl)c3)n3nc(N)nc3N2)cc1 (configuration not stated)
inactive: growth inhibition [1] -3.09% | growth inhibition [2] 10.4% | viability increase [3] -3.92% | viability [4] 71.5% | viability [5] 65.6% | inhibition [6] 2.25% | RAM network inhibition [7] 9.11%

CC(C)N1C(=O)CCC1C(=O)N1CCN(c2ccccn2)CC1 (configuration not stated)
inactive: growth inhibition [1] -11.9% | growth inhibition [2] -15.7% | viability increase [3] 0.54% | viability [4] 107% | viability [5] 103% | inhibition [6] 0.845% | RAM network inhibition [7] 1.45%

COC(=O)C1C(=O)c2c([nH]c(C(=O)OC3CCCCCC3)c2C)CC1C (configuration not stated)
inactive: growth inhibition [1] 1.09% | growth inhibition [2] 2.59% | viability increase [3] -2.6% | viability [4] 102% | viability [5] 91.1% | inhibition [6] 1.3% | RAM network inhibition [7] 3.01%

CC(NC(=O)C1CCC(=O)N1Cc1ccc(F)cc1)c1ccc2c(c1)OCCO2 (configuration not stated)
inactive: growth inhibition [1] -1.08% | growth inhibition [2] -4.75% | viability increase [3] -1.94% | viability [4] 96.4% | viability [5] 94.9% | inhibition [6] 0.975% | RAM network inhibition [7] 4.36%

Fc1ccccc1N1CCN(C2CCN(Cc3c[nH]c4ccccc34)CC2)CC1
inactive: growth inhibition [1] -1.12% | growth inhibition [2] 2.13% | viability increase [3] -6.63% | viability [4] 47.1% | viability [5] 58.8% | inhibition [6] 1.08% | RAM network inhibition [7] 0.22%

O=S(=O)(NC1CCCCC1)c1ccc(Br)cc1
inactive: growth inhibition [1] 2.22% | growth inhibition [2] 1.47% | viability increase [3] -2.36% | viability [4] 89.3% | viability [5] 89.8% | inhibition [6] 0.065% | RAM network inhibition [7] 2.96%

CCOc1ccc(C2N(c3ccc(F)cc3)C(=O)C3CCCN32)cc1 (configuration not stated)
inactive: growth inhibition [1] -6.9% | growth inhibition [2] -2.44% | viability increase [3] -0.91% | viability [4] 94.3% | viability [5] 91.2% | inhibition [6] 2.38% | RAM network inhibition [7] 4.43%

CC1CCCC(NC(=O)c2ccc(CNc3c(N4CCCC4)c(=O)c3=O)cc2)C1C (configuration not stated)
inactive: growth inhibition [1] -6.62% | growth inhibition [2] 2.02% | viability increase [3] -2.4% | viability [4] 90.7% | viability [5] 84.4% | inhibition [6] 2.51% | RAM network inhibition [7] 2.5%

O=C(CCN1C(=O)c2ccccc2C1=O)N1CCN(Cc2ccc(Cl)cc2Cl)CC1
inactive: growth inhibition [1] -8.77% | growth inhibition [2] -18% | viability increase [3] 1.45% | viability [4] 98.3% | viability [5] 104% | inhibition [6] 1.12% | RAM network inhibition [7] 7.67%

Cc1noc(NS(=O)(=O)c2ccc(N3Cc4ccccc4C3=O)cc2)c1C
inactive: growth inhibition [1] -3.04% | growth inhibition [2] 0.35% | viability increase [3] -2.74% | viability [4] 102% | viability [5] 104% | inhibition [6] 1.45% | RAM network inhibition [7] 5.3%

C(=N\c1nccs1)/c1cccnc1
inactive: growth inhibition [1] -7.2% | growth inhibition [2] -11.4% | viability increase [3] -0.86% | viability [4] 108% | viability [5] 100% | inhibition [6] 0.235% | RAM network inhibition [7] 2.23%
